Source: ChEMBL document CHEMBL4007489, “First Bispecific Inhibitors of the Epidermal Growth Factor Receptor Kinase and the NF-κB Activity As Novel Anticancer Agents” (J Med Chem, 2017)
Activity calls are given as the source filed them. The rule behind the calls is not given here.

Columns and labels:
[1] = biological target: Transcription factor p65 (Homo sapiens) (UniProt Q04206); assay: Inhibition of IL-1beta-stimulated nuclear translocation of GFP-tagged NF-kappaB-p65 (unknown origin) expressed in CHO cells preincubated with IL-1beta for 30 mins followed by compound addition by fluorescence assay; type: cell-based
Transcription factor p65 (Homo sapiens), sequence (Q04206 whole entry, the tested form may be a part): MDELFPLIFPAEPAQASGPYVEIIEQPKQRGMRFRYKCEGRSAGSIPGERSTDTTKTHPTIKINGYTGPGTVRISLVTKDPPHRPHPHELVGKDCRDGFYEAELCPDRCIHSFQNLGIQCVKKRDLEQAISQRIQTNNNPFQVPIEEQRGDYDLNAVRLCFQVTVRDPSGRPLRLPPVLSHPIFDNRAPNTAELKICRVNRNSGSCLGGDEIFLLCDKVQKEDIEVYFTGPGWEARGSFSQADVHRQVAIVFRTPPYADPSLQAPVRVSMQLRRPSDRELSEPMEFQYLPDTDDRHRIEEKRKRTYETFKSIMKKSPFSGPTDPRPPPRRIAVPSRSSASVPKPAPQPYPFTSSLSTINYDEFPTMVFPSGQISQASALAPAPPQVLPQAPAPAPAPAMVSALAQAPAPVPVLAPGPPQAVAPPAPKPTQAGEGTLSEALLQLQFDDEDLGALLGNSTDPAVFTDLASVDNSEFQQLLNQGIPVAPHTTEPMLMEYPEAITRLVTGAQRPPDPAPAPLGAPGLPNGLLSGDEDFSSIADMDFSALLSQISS
Outline: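 A GFP-NF-κB-p65 fusion was used; cells were stimulated for 30 min with 25 ng/mL IL-1β. Translocation of the fusion protein from cytoplasm to nucleus was imaged, and the system automatically quantified the ratio of cytoplasmic to nuclear fluorescence per well.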

[2] = biological target: T1, Proteasome Macropain subunit MB1 (Homo sapiens) (UniProt P28074); assay: Inhibition of chymotrypsin like activity of 26S proteasome derived from human MDA-MB-231 cells at 1 uM
T1 sequence (whole entry): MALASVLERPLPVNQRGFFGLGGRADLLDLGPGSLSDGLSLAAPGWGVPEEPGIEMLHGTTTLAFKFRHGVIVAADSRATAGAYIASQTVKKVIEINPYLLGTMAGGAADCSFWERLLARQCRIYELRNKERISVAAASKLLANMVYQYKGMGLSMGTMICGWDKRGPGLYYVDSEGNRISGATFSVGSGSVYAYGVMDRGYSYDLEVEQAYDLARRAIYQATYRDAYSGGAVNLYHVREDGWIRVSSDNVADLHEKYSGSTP
Outline: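 Total protein extract from MDA-MB-231 cells served as the source of 26S proteasome. Trypsin-like, chymotrypsin-like and caspase-like activities were each measured with a specific fluorigenic peptide substrate.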

[3] = biological target: T2, Proteasome component C5 (Homo sapiens) (UniProt P20618); details: 1 uM
T2 sequence (whole entry): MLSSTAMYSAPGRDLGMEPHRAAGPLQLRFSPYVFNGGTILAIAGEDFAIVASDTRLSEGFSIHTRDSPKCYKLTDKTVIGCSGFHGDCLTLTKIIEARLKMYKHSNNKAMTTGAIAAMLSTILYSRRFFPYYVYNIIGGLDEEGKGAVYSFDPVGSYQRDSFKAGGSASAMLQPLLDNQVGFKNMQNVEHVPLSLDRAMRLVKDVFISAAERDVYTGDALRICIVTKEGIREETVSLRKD

[4] = biological target: Proteasome Macropain subunit (Homo sapiens) (UniProt P49721); details: 1 uM
Proteasome Macropain subunit (Homo sapiens), sequence (P49721 whole entry): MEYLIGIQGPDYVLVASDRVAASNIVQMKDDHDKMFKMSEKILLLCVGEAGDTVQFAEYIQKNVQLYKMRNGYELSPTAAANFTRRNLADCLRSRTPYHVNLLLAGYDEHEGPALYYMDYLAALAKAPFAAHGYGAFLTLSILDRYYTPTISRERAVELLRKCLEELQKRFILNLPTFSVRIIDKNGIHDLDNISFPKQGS

[5] = biological target: T3, Epidermal growth factor receptor (Homo sapiens, UniProt P00533); assay: biochemical; type: cell-based
T3 sequence (P00533 whole entry): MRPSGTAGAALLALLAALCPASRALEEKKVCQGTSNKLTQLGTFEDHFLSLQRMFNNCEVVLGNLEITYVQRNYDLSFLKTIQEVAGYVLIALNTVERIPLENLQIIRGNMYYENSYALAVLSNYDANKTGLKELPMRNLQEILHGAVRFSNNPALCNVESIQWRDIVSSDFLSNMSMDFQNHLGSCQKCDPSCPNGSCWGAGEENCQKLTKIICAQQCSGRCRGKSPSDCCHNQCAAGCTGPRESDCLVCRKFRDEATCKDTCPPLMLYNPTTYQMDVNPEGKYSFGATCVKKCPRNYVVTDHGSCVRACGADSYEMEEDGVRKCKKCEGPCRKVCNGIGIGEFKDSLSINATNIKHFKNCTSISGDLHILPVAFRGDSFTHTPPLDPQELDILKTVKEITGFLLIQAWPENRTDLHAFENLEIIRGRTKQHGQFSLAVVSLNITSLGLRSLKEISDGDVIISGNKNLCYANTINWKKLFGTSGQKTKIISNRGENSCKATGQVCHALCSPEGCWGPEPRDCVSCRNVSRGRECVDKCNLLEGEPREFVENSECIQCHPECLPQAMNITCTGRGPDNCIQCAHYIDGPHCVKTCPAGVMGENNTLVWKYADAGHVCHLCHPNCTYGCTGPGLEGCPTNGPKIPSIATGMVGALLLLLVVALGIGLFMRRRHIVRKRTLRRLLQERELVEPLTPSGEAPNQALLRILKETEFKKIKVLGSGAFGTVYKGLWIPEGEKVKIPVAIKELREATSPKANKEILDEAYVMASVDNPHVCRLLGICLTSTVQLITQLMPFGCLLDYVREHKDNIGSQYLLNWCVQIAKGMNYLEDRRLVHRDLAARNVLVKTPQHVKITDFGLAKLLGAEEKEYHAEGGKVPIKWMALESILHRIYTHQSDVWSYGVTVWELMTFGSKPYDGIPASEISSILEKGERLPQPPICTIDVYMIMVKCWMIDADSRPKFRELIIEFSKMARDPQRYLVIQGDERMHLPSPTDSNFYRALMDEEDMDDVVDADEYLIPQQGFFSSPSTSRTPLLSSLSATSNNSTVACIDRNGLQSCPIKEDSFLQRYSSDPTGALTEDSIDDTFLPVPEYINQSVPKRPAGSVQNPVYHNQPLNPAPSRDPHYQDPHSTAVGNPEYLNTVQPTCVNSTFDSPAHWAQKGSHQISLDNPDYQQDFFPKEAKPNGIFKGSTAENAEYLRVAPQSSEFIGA

[6] = cells; type: cell-based; details: Homo sapiens, U-937
[7] = species: Homo sapiens; assay: Inhibition of TNFalpha-stimulated NF-kappaB (unknown origin) expressed in human U937 cells at 5 uM incubated for 3 hrs followed by TNFalpha stimulation measured after 2.5 hrs by luciferase reporter gene assay; type: cell-based
[8] = tested on: MDA-MB-231; assay: Growth inhibition of human MDA-MB-231 cells at 20 uM after 48 hrs by MTT assay; type: functional, cell-based
Outline: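 MDA-MB-231 cells seeded at 45000 per well and left to adhere overnight; compounds added after 24 h. Incubated a further 48 h at 37 °C. MTT added for 1 h, then cells lysed with 10% SDS in 0.01 N HCl for at least 2 h at 37 °C. Absorbance read at 570 nm.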

[9] = biological target: T3, Epidermal growth factor receptor; details: at 150 nM
[10] = tested on: MDA-MB-231; assay: cells; type: functional; details: Homo sapiens, MDA-MB-231, 48 h
[11] = Half life in Sprague-Dawley rat liver microsomes assessed as parent compound remaining at 0.5 uM in presence of NADPH by LC-MS/MS analysis; type: ADME, microsome
[12] = Blood clearance in Sprague-Dawley rat by LC-MS/MS analysis; type: ADME
[13] = Cmax in NMRI nu/nu mouse at 10 mg/kg, sc administered as single dose by LC-MS analysis; type: ADME, organism-based; set-up: dose 10 mg/kg, route subcutaneous; details: in vivo
Outline: (§1)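 Female NMRI nu/nu mice (28−32 g), nine animals per compound. Single sc injection of 10 mg/kg, formulated at 1 mg/mL in PBS/propylene glycol (80:20, v/v) by ultrasonication. Blood sampled at 10 min, 30 min, 1, 3, 8 and 24 h, two samples per animal, into heparinized tubes. Plasma proteins precipitated with acetonitrile containing griseofulvin internal standard. Quantified by LC-MS against calibration standards prepared in drug-free plasma.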

[14] = Tmax in NMRI nu/nu mouse at 10 mg/kg, sc administered as single dose by LC-MS analysis; type: ADME, organism-based; details: in vivo; outline: as §1
[15] = Drug uptake in NMRI nu/nu mouse at 10 mg/kg, sc administered as single dose after 24 hrs by LC-MS analysis; type: ADME, organism-based; details: in vivo, read-out: Drug uptake; outline: as §1
[16] = Half life in NMRI nu/nu mouse at 10 mg/kg, sc administered as single dose by LC-MS analysis; type: ADME, organism-based; details: in vivo; outline: as §1
[17] = AUC (0 to 24 hrs) in NMRI nu/nu mouse at 10 mg/kg, sc administered as single dose by LC-MS analysis; type: ADME, organism-based; set-up: dose 10 mg/kg, time < 24 hr, route subcutaneous; details: in vivo; outline: as §1
[18] = AUC (0 to infinity) in NMRI nu/nu mouse at 10 mg/kg, sc administered as single dose by LC-MS analysis; type: ADME, organism-based; set-up: dose 10 mg/kg, route subcutaneous, time infinity; details: in vivo; outline: as §1
[19] = Apparent oral clearance in NMRI nu/nu mouse at 10 mg/kg, sc administered as single dose by LC-MS analysis; type: ADME, organism-based; details: in vivo; outline: as §1
[20] = tested on: Mus musculus; assay: (§2) Toxicity in human MDA-MB-231 cells xenografted NMRI nu/nu mouse assessed as anomalous behaviour at 10 mg/kg, sc administered 5 days post tumor cell inoculation treated for 14 days followed by treatment pause for 6 days followed by treatment continuation on every second day until day 28 measured on day 7, 14 and day 28; type: organism-based; details: in vivo
Outline: (§3)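 Mice bearing MDA-MB-231 xenografts were monitored for behaviour and body weight over the 28-day sc dosing schedule. Organ morphology was inspected after sacrifice.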

[21] = tested on: Mus musculus; assay: as §2, with “effect on organ morphology” for “anomalous behaviour”; type: organism-based; details: in vivo
Outline: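 Female NMRI nu/nu mice (~8 weeks old) received 2 × 10^6 MDA-MB-231 cells in Matrigel into each flank. Dosing began 5 days later (day 1), with 6 mice per group. Compound or vehicle was given sc in PBS/propylene glycol (80:20, v/v) at 1 mg/mL. Behaviour and body weight were followed. Organs were inspected morphologically after sacrifice on day 28.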

[22] = tested on: Mus musculus; assay: as §2, with “effect on body weight” for “anomalous behaviour”; type: organism-based; details: in vivo; outline: as §3
[23] = tested on: Mus musculus; assay: Toxicity in NMRI nu/nu mouse assessed as anomalous behaviour at 10 mg/kg, sc administered as single dose; type: organism-based; details: in vivo
[24] = tested on: Mus musculus; assay: Toxicity in NMRI nu/nu mouse assessed as effect on organ morphology at 10 mg/kg, sc administered as single dose; type: organism-based; details: in vivo
[25] = Solubility in water; type: physicochemical; details: buffer
[26] = species: Homo sapiens; assay: Inhibition of TNFalpha-stimulated NF-kappaB (unknown origin) expressed in human U937 cells at 1 to 5 uM incubated for 3 hrs followed by TNFalpha stimulation measured after 2.5 hrs by luciferase reporter gene assay; type: cell-based
[27] = biological target: Serine/threonine-protein kinase pim-1 (Homo sapiens, UniProt P11309); assay: Inhibition of human recombinant full length His-tagged PIM-1 expressed in baculovirus expression system
Serine/threonine-protein kinase pim-1, sequence (P11309 whole entry, looked up): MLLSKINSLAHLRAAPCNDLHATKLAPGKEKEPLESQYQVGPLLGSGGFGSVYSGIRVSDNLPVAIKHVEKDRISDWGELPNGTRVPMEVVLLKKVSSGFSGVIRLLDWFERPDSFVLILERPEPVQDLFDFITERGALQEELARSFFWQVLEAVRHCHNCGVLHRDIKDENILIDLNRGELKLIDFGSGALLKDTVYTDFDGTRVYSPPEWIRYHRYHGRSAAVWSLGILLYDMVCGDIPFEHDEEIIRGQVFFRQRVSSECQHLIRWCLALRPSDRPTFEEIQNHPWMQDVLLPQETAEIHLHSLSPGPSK

[28] = tested on: MDA-MB-231; assay: Antitumor activity against human MDA-MB-231 cells xenografted in NMRI nu/nu mouse at 10 mg/kg, sc administered 5 days post tumor cell inoculation treated for 14 days followed by treatment pause for 6 days measured after 21 days; type: functional, organism-based
Outline: (§4)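 MDA-MB-231 cells, 2 × 10^6 per site in Matrigel, injected into both flanks of female NMRI nu/nu mice about 8 weeks old; 6 mice per group. From day 5 after inoculation (day 1), sc dosing in PBS/propylene glycol 80:20. Dosing every weekday for 14 days, then a 6-day pause, then every second day from day 21 to sacrifice on day 28. Tumor diameters measured weekly by calipers; unpaired two-tailed t test against vehicle.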

[29] = tested on: MDA-MB-231; assay: as §2, with “Antitumor activity against” for “Toxicity in”, “xenografted in” for “xenografted”, “mouse” for “mouse assessed as anomalous behaviour”; type: functional, organism-based; outline: as §4
[30] = biological target: Receptor tyrosine-protein kinase erbB-4 (Homo sapiens) (UniProt Q15303); assay: Inhibition of N-terminal GST-tagged human recombinant ERBB4 expressed in baculovirus expression system
Receptor tyrosine-protein kinase erbB-4 (Homo sapiens), sequence (Q15303 whole entry): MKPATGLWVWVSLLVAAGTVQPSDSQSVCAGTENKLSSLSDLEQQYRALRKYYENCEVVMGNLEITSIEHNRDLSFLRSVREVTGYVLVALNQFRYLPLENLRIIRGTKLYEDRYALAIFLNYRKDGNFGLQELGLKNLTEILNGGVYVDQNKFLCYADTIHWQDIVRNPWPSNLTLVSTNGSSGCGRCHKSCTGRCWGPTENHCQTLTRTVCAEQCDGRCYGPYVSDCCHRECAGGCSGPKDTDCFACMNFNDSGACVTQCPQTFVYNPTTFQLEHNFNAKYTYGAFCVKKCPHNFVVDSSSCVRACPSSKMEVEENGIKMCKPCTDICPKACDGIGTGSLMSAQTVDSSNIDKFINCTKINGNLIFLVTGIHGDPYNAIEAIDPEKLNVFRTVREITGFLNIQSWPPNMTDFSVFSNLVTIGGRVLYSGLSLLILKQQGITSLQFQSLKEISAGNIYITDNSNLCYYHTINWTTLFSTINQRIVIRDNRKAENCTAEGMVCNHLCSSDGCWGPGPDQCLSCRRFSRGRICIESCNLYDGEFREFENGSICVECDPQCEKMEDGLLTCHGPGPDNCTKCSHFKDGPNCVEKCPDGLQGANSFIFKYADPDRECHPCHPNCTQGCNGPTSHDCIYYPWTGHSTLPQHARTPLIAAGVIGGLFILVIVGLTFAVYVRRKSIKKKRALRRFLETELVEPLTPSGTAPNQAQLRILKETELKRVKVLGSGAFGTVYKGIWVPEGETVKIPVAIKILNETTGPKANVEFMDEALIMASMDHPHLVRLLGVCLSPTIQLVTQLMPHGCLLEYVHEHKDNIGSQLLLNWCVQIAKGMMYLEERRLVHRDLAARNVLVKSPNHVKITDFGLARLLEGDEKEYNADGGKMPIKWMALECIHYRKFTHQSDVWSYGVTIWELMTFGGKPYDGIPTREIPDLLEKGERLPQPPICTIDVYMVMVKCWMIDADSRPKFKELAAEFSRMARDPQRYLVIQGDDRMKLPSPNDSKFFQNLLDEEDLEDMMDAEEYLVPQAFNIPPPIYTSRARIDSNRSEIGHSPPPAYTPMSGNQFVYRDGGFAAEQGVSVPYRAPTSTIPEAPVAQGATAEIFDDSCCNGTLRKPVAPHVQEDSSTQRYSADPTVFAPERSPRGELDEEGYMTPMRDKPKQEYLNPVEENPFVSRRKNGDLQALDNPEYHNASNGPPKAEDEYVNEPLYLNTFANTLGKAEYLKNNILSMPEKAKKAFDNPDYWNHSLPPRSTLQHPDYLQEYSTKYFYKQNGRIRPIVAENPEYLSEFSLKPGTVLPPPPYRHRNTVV

[31] = biological target: Transcription factor p65 (Homo sapiens) (UniProt Q04206); assay: Inhibition of IL-1beta-stimulated nuclear translocation of GFP-tagged NF-kappaB-p65 (unknown origin) expressed in CHO cells at 15 uM preincubated with IL-1beta for 30 mins followed by compound addition by fluorescence assay; type: cell-based
[32] = biological target: Transcription factor p65 (Homo sapiens) (UniProt Q04206); assay: Inhibition of NF-kappaB-p65 binding to NF-kappaB response element oligonucleotide in nuclear extracts of 12 hrs compound pre-treated human MDA-MB-231 cells at 2.5 to 15 uM by ELISA
Outline: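 MDA-MB-231 cells treated with compound or DMSO for 12 h; in some runs TNFα (20 ng/mL final) added for a further 20 min at 37 °C. Nuclear extracts prepared on ice and protein measured by Bradford. 5 μg of extract incubated on plate-immobilized NF-κB response element oligonucleotide. Bound complexes detected with anti-p65 primary and HRP secondary antibody, read at 450 nm. Specificity checked by competition with free oligonucleotide; triplicates.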

[33] = tested on: MDA-MB-231; assay: as §2, with “Antitumor activity against” for “Toxicity in”, “xenografted in” for “xenografted”, “mouse” for “mouse assessed as anomalous behaviour”, “25” for “10”; type: functional, organism-based; outline: as §4
[34] = biological target: Transcription factor p65 (Homo sapiens) (UniProt Q04206); assay: Inhibition of IL-1beta-stimulated nuclear translocation of GFP-tagged NF-kappaB-p65 (unknown origin) expressed in CHO cells at 15 uM preincubated with IL-1beta for 30 mins followed by compound addition in presence of Pluronic F127 by fluorescence assay; type: cell-based
[35] = biological target: Receptor tyrosine-protein kinase erbB-4 (Homo sapiens) (UniProt Q15303); details: 0.5 uM
[36] = species: Homo sapiens; details: at 10 µM;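 also: luciferase reporter readout of NF-kappaB activity in human U937 cells, compound added 3 h before TNFalpha stimulation, signal read 2.5 h after stimulation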

CC(C)C[C@H](NC(=O)[C@H](Cc1ccccc1)NC(=O)c1cnccn1)B(O)O
inhibition [1]: Dose-dependent effect | inhibition [2]: Active | inhibition [3]: Active | inhibition [4]: Active

S=C(Nc1ccc2ncnc(Nc3cccc(Cl)c3)c2c1)Nc1ncc(Cl)s1
IC50 [5]: 0.12 µM | IC50 [6]: 0.7 µM | inhibition [7]: 88.2% | growth inhibition (GI) [8]: inactive | inhibition [9]: 60%

FC(F)(F)c1csc(NC(=S)Nc2ccc3ncnc(Nc4cccc(Cl)c4)c3c2)n1
IC50 [5]: 0.137 µM | IC50 [6]: 0.6 µM | GI50 [10]: 0.9 µM | inhibition [7]: 92% | half-life at 0.5 µM [11]: 0.367 h | clearance [12]: 51 mL/min/kg | Cmax [13]: 101 ng/mL | Tmax [14]: 1 h | concentration at 24 h [15]: 3.5 ng/mL | half-life [16]: 4.3 h | AUC(0-t) at 24 h [17]: 1040 ng·h/mL | AUC(0-inf) [18]: 1060 ng·h/mL | CL/F [19]: 157 mL/min/kg | Activity [20]: Non-Toxic | Activity [21]: Non-Toxic | Activity [22]: Non-Toxic | Activity [23]: Non-Toxic | Activity [24]: Non-Toxic | solubility [25]: Soluble | inhibition [9]: 56.4%

O=C1NC(=O)/C(=C/c2cccc(C(F)(F)F)c2)S1
inhibition [26]: inactive

Fc1ccc(NC(=S)Nc2ccc3ncnc(Nc4cccc(Cl)c4)c3c2)cc1F
inhibition [7]: 37.6% | inhibition [9]: 44.4%

FC(F)(F)c1nnc(NC(=S)Nc2ccc3ncnc(Nc4cccc(Cl)c4)c3c2)s1
IC50 [5]: 0.13 µM | IC50 [6]: 1 µM | inhibition [7]: 80.5% | inhibition [9]: 70.7%

Cc1nnc(NC(=S)Nc2ccc3ncnc(Nc4cccc(Cl)c4)c3c2)s1
IC50 [5]: 0.12 µM | IC50 [6]: 1.2 µM | inhibition [7]: 76.1% | inhibition [9]: 70.8%

Fc1cc(F)cc(NC(=S)Nc2ccc3ncnc(Nc4cccc(Cl)c4)c3c2)c1
IC50 [5]: 0.0601 µM | IC50 [6]: 0.3 µM | GI50 [10]: 1.1 µM | inhibition [27]: inactive | inhibition [7]: 73.5% | half-life at 0.5 µM [11]: 2.32 h | clearance [12]: 19 mL/min/kg | Cmax [13]: 327 ng/mL | Tmax [14]: 8 h | concentration at 24 h [15]: 79 ng/mL | half-life [16]: 7.8 h | AUC(0-t) at 24 h [17]: 5440 ng·h/mL | AUC(0-inf) [18]: 6330 ng·h/mL | CL/F [19]: 26.3 mL/min/kg | TGI [28]: Active | Activity [20]: Non-Toxic | Activity [21]: Non-Toxic | Activity [22]: Non-Toxic | Activity [23]: Non-Toxic | Activity [24]: Non-Toxic | solubility [25]: Soluble | TGI [29]: Active | inhibition [30]: inactive | inhibition [9]: 87.6%

S=C(Nc1cncc(Cl)c1)Nc1ccc2ncnc(Nc3cccc(Cl)c3)c2c1
IC50 [5]: 0.0555 µM | IC50 [6]: 3 µM | inhibition [7]: 78% | inhibition [9]: 85%

COc1cc2ncnc(Nc3ccc(F)c(Cl)c3)c2cc1OCCCN1CCOCC1 [GEFITINIB]
inhibition [31]: inactive | inhibition [32]: inactive | TGI [33]: Active | inhibition [34]: inactive | solubility [25]: Soluble | inhibition [35]: 46 to 76%

FC(F)(F)c1cc(NC(=S)Nc2ccc3ncnc(Nc4cccc(Br)c4)c3c2)ccc1Cl
IC50 [5]: > 0.15 µM | IC50 [6]: 1.7 µM | GI50 [10]: 1.1 µM | inhibition [36]: 99% | inhibition [9]: 44%
